# This excerpt belongs to a sample that is enriched for hits.
# DTT redox prof – compounds producing H2O2 with reducing agent – biochemical, NIH compound library profiling, artefact control for MLSCN library redox annotation, primary screen | DTT-dependent redox cycling H2O2, phenol red/HRP absorbance; 100% = 100 µM peroxide control, 0% = buffer | 200,000 tested, 0.03% active | activation, % at 10 µM;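 active = activation of at least 50% relative to the plate's high and low controls in the primary single-dose screen; inactive = activation below 50%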;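 also: compound incubated with DTT at 0.8 mM final as the reducing agent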
# Hep lipid drop – modulators of hepatic lipid droplet formation. AML12 mouse hepatocytes, oleate lipid droplets, BODIPY imaging. inhibition, % at 6.5 µM. 240,000 tested, 0.4% active;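 active = lipid droplet intensity inhibited by at least 50%, with more than 500 cells counted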
#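 Test system: AML12 hepatocytes (mouse); reagent: oleate loading, 100 µM; dosing: one dose, 6.5 µM compound; incubation: overnight exposure; signal: fluorescence imaging, 20x objective, two fields per well; read-out basis: % inhibition of corrected integrated BODIPY droplet signal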
# T cruzi inh – T. cruzi replication inhibition; T. cruzi beta-gal in NIH3T3, luminescence, 90 h; inhibition, % (no concentration beside the values); 300,000 tested, 1.4% active;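 active = mean inhibition across valid replicates above about 55%, limit read from the data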;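 also: signal also drops with host cell toxicity which is not excluded here; 0% = plate median of DMSO wells and 100% = zero luminescence signal; higher percent means less beta-gal luminescence so fewer parasites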
#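 System: Mouse NIH/3T3 fibroblasts infected with β-gal-expressing T. cruzi Tulahuen C4 | Quantity: NIH/3T3 cells, 5,000 per well | Reagent: 5000 reporter trypomastigotes per well | Dosing: Compound pinned at 50 nL/well, DMSO | Schedule: 3 h host attachment, then at least 90 h co-culture | Detection: GalScreen luminescence, 60 min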
# Lmaj promast – Leishmania major promastigote growth inhibition; AID 1063; inhibition, % at 10 µM; Leishmania major promastigotes, resazurin fluorescence viability; 200,000 tested, 9% active; in the data active = inhibition above about 50%;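 also: promastigotes grown with compound for 44 hours at 28 °C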
# MPTP inh – permeability transition pore inhibition; 360,000 tested, 1.4% active; inhibition, % at 10 µM; isolated mouse mitochondria, Ca2+ swelling absorbance, 30 min; AID 602449;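 active = inhibition of 50% or more, scaled per plate between neutral and stimulator controls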;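 also: 0% = DMSO wells given calcium and 100% = 1 mM EGTA wells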
# Rh123 counter – mitochondrial membrane potential, counter-screen. shares compounds with MPTP inh. isolated mitochondria, Rhodamine 123 fluorescence. inhibition, % at 10 µM. 5,000 tested, 78% active. AID 624504; in the data active = inhibition above about 22%;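 also: 0% = DMSO vehicle and 100% = positive control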
# MPTP swell DR – dose response confirmation of mitochondrial permeability transition pore inhibitors | shares compounds with MPTP inh | isolated mitochondria swelling, absorbance | IC50, µM | 780 tested, 58% active | AID 651561; in the data active = IC50 below about 20 µM
# MPTP counter DR – counter-screen for mitochondrial permeability transition pore inhibitors, dose response. isolated mitochondria counterscreen, fluorescence read-out. AID 651564. IC50, µM. shares compounds with MPTP inh. 780 tested, 49% active; in the data active = IC50 below about 80 µM
# The depositor's hits bear a star; i = inactive; x = no result shown.
SMILES,DTT redox prof,Hep lipid drop,T cruzi inh,Lmaj promast,MPTP inh,Rh123 counter,others
CCN(CC(=O)Nc1cccc(OC)c1)c1ncnc2sc(C)c(C)c12,0,-1,5,2,72*,68*,
CCC(C)NC(=O)CSc1nc(-c2cccs2)cc(C(F)(F)F)n1 (stereo not drawn),-2,-14,-4,1,2,x,
Cc1ccc(NC(=O)N2CCN(Cc3ccc4c(c3)OCO4)CC2)cc1,0,16,6,49,-1,x,
O=[N+]([O-])c1ccc(-c2nc3ccc([N+](=O)[O-])cc3[nH]2)cc1,1,x,33,32,105*,92*,
Cc1ncoc1C(=O)NC1CCCc2c1cnn2-c1ccc(C(C)(C)C)cc1 (stereo not drawn),x,-6,24,x,79*,94*,
N#C/C(=N\Nc1cccc(C(F)(F)F)c1)C(=O)c1csc(-c2cccnc2)n1,x,-2,-5,x,84*,61*,
CCN(CC)CCn1c(=N)n(CC(O)COc2cccc(C)c2)c2ccccc21 (stereo not drawn),0,3,50,100*,71*,-4,MPTP swell DR=4.5*;MPTP counter DR=66*
CC(=O)c1ccc(Oc2ccc(C(C)=O)cc2)cc1,-2,x,-12,0,-1,x,
N#CCCNc1c(Cl)cc(Cl)cc1C(=O)O,0,10,-4,-8,-1,x,
C/C(N)=C(/C#N)C(=O)COC(=O)CNS(=O)(=O)c1c(F)cccc1F,0,7,-12,1,-2,x,
O=C(Nc1cc(Sc2ccccn2)cc([N+](=O)[O-])c1)c1ccc(Cl)cc1,16,x,52,12,53*,72*,
O=C(Nc1ccc([N+](=O)[O-])cc1)Nc1nc(-c2ccc(Cl)s2)cs1,0,-2,46,82*,91*,87*,
Cc1ccc(CNCCC2=CCCCC2)cc1,0,-3,43,70*,65*,-2,MPTP swell DR=19*;MPTP counter DR=48*
COCC1CCCN(Cc2cn(-c3ccccc3)nc2-c2ccc3c(c2)OCO3)C1 (stereo not drawn),0,0,11,13,0,x,
O=S(=O)(Nc1nc2ccccc2nc1Nc1cccc(S(=O)(=O)N2CCCCC2)c1)c1ccccc1,0,2,-48,69*,55*,44*,
O=C(NNC(=S)NC1CCCCC1)c1sc2ccccc2c1Cl,0,-5,-17,-6,88*,79*,
COc1ccccc1/C=C/C(=O)c1cc(Br)ccc1OC(=O)c1ccco1,-9,x,-11,60*,57*,-9,
Cc1sc2ncnc(N3CCN(CCOc4ccc(Cl)cc4)CC3)c2c1C,0,-17,59*,8,100*,102*,
CCOC(=O)C1CCCN(C(=O)c2cc(S(=O)(=O)N(C)C)ccc2N2CCCC2)C1 (stereo not drawn),x,x,6,x,0,x,
Cc1ccc(N(C)C(=O)N2CCN(S(=O)(=O)c3ccc(C)c(C)c3)CC2)cc1,0,5,1,5,-1,x,
c1ccc(Cc2cc(-c3ccccc3)on2)cc1,4,-7,13,-3,2,x,
O=C(Nc1ccc(Cl)c(Cl)c1)Nc1nccs1,x,-3,10,x,87*,68*,
Cn1c(=O)c2c(nc(CN3CCN(C(c4ccccc4)c4ccccc4)CC3)n2CC(N)=O)n(C)c1=O,0,20,x,9,-1,x,
CC(C)(C)c1ccc(C(=O)Nc2cccc([N+](=O)[O-])c2)cc1,0,-9,18,4,95*,85*,
COc1cccc(NC(=O)Nc2nc(SC(C)(C)C)ns2)c1,x,10,27,x,93*,77*,
SMILES,DTT redox prof,Hep lipid drop,T cruzi inh,Lmaj promast,MPTP inh,Rh123 counter,others
COCCN1C(=O)C(=O)/C(=C(/O)c2ccc(S(=O)(=O)N3CCOCC3)cc2)C1c1cccc([N+](=O)[O-])c1 (stereo not drawn),x,-4,-19,x,-2,x,
c1csc(CCNc2ncnc3sc4c(c23)CCC4)c1,-1,x,-1,27,102*,102*,
NNC(=O)c1ccc(CSc2n[nH]c(=O)[nH]c2=O)cc1,x,-1,-3,x,1,x,
CC1CC1C(=O)N1CCN(S(=O)(=O)c2cc(C(F)(F)F)cc(C(F)(F)F)c2)CC1 (stereo not drawn),x,x,x,x,101*,102*,
CCCC(=O)Nc1nc(-c2ccc(Cl)s2)cs1,-1,-10,25,0,-2,x,
Fc1cccc(NCCc2c[nH]c3ccccc23)n1,x,x,-5,x,0,x,
Cc1ccc(S(=O)(=O)Nc2ccc3c(c2)C(=O)NC3=O)cc1[N+](=O)[O-],x,-9,6,x,0,x,
O=S(=O)(c1cccc(NC(=S)N2CCN(c3cccc(Cl)c3)CC2)c1)C(F)F,0,-20,19,-1,77*,86*,
O=C1C2ON(c3ccccc3)C(c3ccncc3)C2C(=O)N1c1ccc(Br)cc1 (stereo not drawn),-4,x,12,40,69*,22*,
Cc1ccn(CCC(=O)N2CCCC(CCC(=O)N3CCN(c4ccccn4)CC3)C2)n1 (stereo not drawn),-1,22,2,-4,0,x,
COc1ccc(S(=O)(=O)N2CCc3ccccc32)cc1C(=O)O,x,3,-15,x,0,x,
CCCN1CCN(C(=S)Nc2ccc([N+](=O)[O-])cc2)CC1,0,5,-8,36,60*,66*,
Cc1cc(=O)oc2cc(NC(=O)C(C)N3C(=O)C4CCCCC4C3=O)ccc12 (stereo not drawn),x,x,x,x,-1,x,
CCOC(=O)c1ccc(NC(=S)Nc2ccccc2)cc1,0,1,-17,3,88*,95*,
COc1cccc(NC(=O)c2ncn[nH]2)c1,0,-10,10,6,0,x,
Cc1ccc(C)c(OCC(O)CN2CCC(Cc3ccccc3)CC2)c1 (stereo not drawn),x,2,30,x,78*,19,MPTP swell DR=6.8*;MPTP counter DR=13*
CCN1CCN(c2sc(S(=O)(=O)CC)nc2S(=O)(=O)c2ccc(Cl)cc2)CC1,x,x,x,x,-1,x,
O=C(Nc1ccc(Cl)cc1)N1CCN(c2ccccc2)CC1,1,0,-8,6,66*,75*,
Cc1ccc(-n2nc3c(=O)n(CCCC(=O)NC4CCC(C)CC4)nc(C)c3c2C)cc1 (stereo not drawn),x,14,1,x,1,x,
Cc1cccc(OCc2nnc(SCC(=O)N3c4ccccc4CCc4ccccc43)o2)c1,x,-21,30,x,3,x,
Cc1ccc2nc(-c3ccc(N4C(=O)CC(N5CCN(CCO)CC5)C4=O)cc3)sc2c1 (stereo not drawn),1,-12,4,-3,94*,-6,MPTP swell DR=19*;MPTP counter DR=>80
O=[N+]([O-])c1cc(Cl)cc(/C=N/NC(=S)Nc2ccc(S(=O)(=O)N3CCOCC3)cc2)c1O,x,10,15,x,72*,26*,
[O-]C1=N[N+](=C(c2ccccc2)c2ccccc2)C1,x,x,x,x,1,x,
